Values belong to the molecule of their own block, whether it stands above or below them.
How the values were obtained:
Rattus norvegicus [1] = assay: Antiparkinsonian activity in 6-hydroxydopamine lesioned Wistar rat assessed as number of rotation per 10 mins at 23.89 mg/kg, po; format: functional
Rattus norvegicus [2] = assay: Antiparkinsonian activity in 6-hydroxydopamine lesioned Wistar rat assessed as area under curve measured as number of rotation per 10 mins at 23.89 mg/kg, po; format: functional
Outline: (§1)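 Male Wistar rats were given desipramine (25 mg/kg ip) and then a unilateral 6-OHDA injection (8 µg free base) into the left medial forebrain bundle. Lesions were confirmed ≥2 weeks later by apomorphine (0.5 mg/kg sc), accepting rats with >6 turns/min. Rats (n=4–8) received benserazide 10 mg/kg and 30 min basal recording, then drug at 63.4 µmol/kg ip or po in saline. Contraversive rotations were counted per 10 min over 240 min. AUC was calculated and expressed as % of the L-dopa effect.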

Rattus norvegicus [3] = assay: Antiparkinsonian activity in 6-hydroxydopamine lesioned Wistar rat assessed as duration of rotation per 10 mins at 23.89 mg/kg, po; format: functional
Outline: (§2)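 The 6-OHDA-lesioned male Wistar rats were apomorphine-screened (>6 turns/min) and given benserazide 10 mg/kg, then a saline-vehicle dose of 63.4 µmol/kg ip or po (n=4–8). Rotations were counted per 10 min for 4 h. Duration of activity was the time turning >10 turns per 10 min, expressed as % of the L-dopa effect.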

Rattus norvegicus [4] = assay: Cmax in Wistar rat at 23.9 mg/kg, po assessed as L-dopa level; format: ADME, organism-based; set-up: dose 23.9 mg/kg, route oral; settings: in vivo
Outline: (§3)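 Naïve male Wistar rats (250–500 g), fasted overnight, dosed orally in 0.9% saline with benserazide (10 mg/kg) at dose equivalent to 12.5 mg/kg L-dopa. Heparinised tail-vein blood at various times; plasma extracted with 20% TFA in 10 mM metabisulphite with warfarin internal standard; L-dopa quantified by LC-MS/MS (positive ESI) against plasma standard curve 0.39–50 µM.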

Rattus norvegicus [5] = assay: AUC (0 to 4 hrs) in Wistar rat at 23.9 mg/kg, po assessed as L-dopa level; format: ADME, organism-based, Plasma; set-up: time < 4 hr, dose 23.9 mg/kg, route oral; settings: in vivo
Outline: (§4)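 Naïve male Wistar rats (250–500 g), fasted overnight, dosed with compound in 0.9% saline together with benserazide (10 mg/kg), at a dose molar-equivalent to 12.5 mg/kg L-dopa. Heparinised tail-vein blood was sampled at intervals and the plasma stored at −80 °C. L-dopa was extracted with 20% TFA/10 mM metabisulphite plus warfarin internal standard and quantified by LC-MS/MS (positive ESI) against plasma standard curves.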

Rattus norvegicus [6] = assay: Antiparkinsonian activity in 6-hydroxydopamine lesioned Wistar rat assessed as number of rotation per 10 mins at 21.35 mg/kg, ip; format: functional; settings: route intraperitoneal
Rattus norvegicus [7] = assay: Antiparkinsonian activity in 6-hydroxydopamine lesioned Wistar rat assessed as number of rotation per 10 mins at 21.35 mg/kg, po; format: functional
Rattus norvegicus [8] = assay: Antiparkinsonian activity in 6-hydroxydopamine lesioned Wistar rat assessed as area under curve measured as number of rotation per 10 mins at 21.35 mg/kg, po; format: functional; outline: as §1
Rattus norvegicus [9] = assay: Antiparkinsonian activity in 6-hydroxydopamine lesioned Wistar rat assessed as area under curve measured as number of rotation per 10 mins at 21.35 mg/kg, ip; format: functional; settings: route intraperitoneal; outline: as §1
Rattus norvegicus [10] = assay: Antiparkinsonian activity in 6-hydroxydopamine lesioned Wistar rat assessed as duration of rotation per 10 mins at 21.35 mg/kg, po; format: functional; outline: as §2
Rattus norvegicus [11] = assay: Antiparkinsonian activity in 6-hydroxydopamine lesioned Wistar rat assessed as duration of rotation per 10 mins at 21.35 mg/kg, ip; format: functional; settings: route intraperitoneal; outline: as §2
Rattus norvegicus [12] = assay: Antiparkinsonian activity in 6-hydroxydopamine lesioned Wistar rat assessed as number of rotation per 10 mins at 21.86 mg/kg, po; format: functional
Rattus norvegicus [13] = assay: Antiparkinsonian activity in 6-hydroxydopamine lesioned Wistar rat assessed as area under curve measured as number of rotation per 10 mins at 21.86 mg/kg, po; format: functional; outline: as §1
Rattus norvegicus [14] = assay: Antiparkinsonian activity in 6-hydroxydopamine lesioned Wistar rat assessed as duration of rotation per 10 mins at 21.86 mg/kg, po; format: functional; outline: as §2
Rattus norvegicus [15] = assay: Antiparkinsonian activity in 6-hydroxydopamine lesioned Wistar rat assessed as duration of rotation per 10 mins at 15.64 mg/kg, po; format: functional; outline: as §2
Rattus norvegicus [16] = assay: Antiparkinsonian activity in 6-hydroxydopamine lesioned Wistar rat assessed as number of rotation per 10 mins at 15.64 mg/kg, ip; format: functional; settings: route intraperitoneal
Outline: (§5)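 Rotometer assay in unilaterally 6-OHDA-lesioned male Wistar rats (apomorphine-confirmed, >6 turns/min). Benserazide 10 mg/kg was given, followed by compound at 63.4 µmol/kg ip or po in saline (n=4–8 per treatment). Rotations were recorded per 10 min for 240 min. Peak (maximum) rotations per 10 min were taken and expressed relative to L-dopa.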

Rattus norvegicus [17] = assay: Antiparkinsonian activity in 6-hydroxydopamine lesioned Wistar rat assessed as number of rotation per 10 mins at 15.64 mg/kg, po; format: functional; outline: as §5
Rattus norvegicus [18] = assay: Antiparkinsonian activity in 6-hydroxydopamine lesioned Wistar rat assessed as area under curve measured as number of rotation per 10 mins at 15.64 mg/kg, po; format: functional; outline: as §1
Rattus norvegicus [19] = assay: Antiparkinsonian activity in 6-hydroxydopamine lesioned Wistar rat assessed as area under curve measured as number of rotation per 10 mins at 15.64 mg/kg, ip; format: functional; settings: route intraperitoneal; outline: as §1
Rattus norvegicus [20] = assay: Antiparkinsonian activity in 6-hydroxydopamine lesioned Wistar rat assessed as duration of rotation per 10 mins at 15.64 mg/kg, ip; format: functional; settings: route intraperitoneal; outline: as §2
Rattus norvegicus [21] = assay: Cmax in Wistar rat at 42.5 mg/kg, po assessed as L-dopa level; format: ADME, organism-based; set-up: dose 42.5 mg/kg, route oral; settings: in vivo; outline: as §3
Rattus norvegicus [22] = assay: Apparent half life in Wistar rat at 42.5 mg/kg, po assessed as L-dopa level; format: ADME, organism-based; set-up: dose 42.5 mg/kg, route oral; settings: in vivo; outline: as §3
Rattus norvegicus [23] = assay: AUC (0 to 4 hrs) in Wistar rat at 42.5 mg/kg, po assessed as L-dopa level; format: ADME, organism-based, Plasma; set-up: time < 4 hr, dose 42.5 mg/kg, route oral; settings: in vivo; outline: as §4
Rattus norvegicus [24] = assay: Antiparkinsonian activity in 6-hydroxydopamine lesioned Wistar rat assessed as number of rotation per 10 mins at 21.81 mg/kg, po; format: functional
Rattus norvegicus [25] = assay: Antiparkinsonian activity in 6-hydroxydopamine lesioned Wistar rat assessed as area under curve measured as number of rotation per 10 mins at 21.81 mg/kg, po; format: functional; outline: as §1
Rattus norvegicus [26] = assay: Antiparkinsonian activity in 6-hydroxydopamine lesioned Wistar rat assessed as duration of rotation per 10 mins at 21.81 mg/kg, po; format: functional; outline: as §2

Cmax (Rattus norvegicus [4]): 690 ng/mL
AUC (Rattus norvegicus [5]): 95 µg·min/mL
SMILES: CCOC(=O)Oc1ccc(C[C@H](N)C(N)=O)cc1OC(=O)OCC.Cl
Activity (Rattus norvegicus [1]): 90
Activity (Rattus norvegicus [2]): 579
Time (Rattus norvegicus [3]): 153 min

SMILES: Cl.N[C@@H](Cc1ccc(O)c(O)c1)C(=O)NCCc1ccccc1
Activity (Rattus norvegicus [6]): 124
Activity (Rattus norvegicus [7]): 17
Activity (Rattus norvegicus [8]): 94
Activity (Rattus norvegicus [9]): 825
Time (Rattus norvegicus [10]): 30 min
Time (Rattus norvegicus [11]): 124 min

SMILES: CCNC(=O)[C@@H](N)Cc1ccc(OC(C)=O)c(OC(C)=O)c1.Cl
Activity (Rattus norvegicus [12]): 6
Activity (Rattus norvegicus [13]): 20
Time (Rattus norvegicus [14]): 3 min

SMILES: CNC(=O)[C@@H](N)Cc1ccc(O)c(O)c1.Cl
Time (Rattus norvegicus [15]): 10 min
Activity (Rattus norvegicus [16]): 2
Activity (Rattus norvegicus [17]): 5
Activity (Rattus norvegicus [18]): 29
Activity (Rattus norvegicus [19]): 16
Time (Rattus norvegicus [20]): 0 min

Cmax (Rattus norvegicus [21]): 415 ng/mL
t1/2 (Rattus norvegicus [22]): 51 min
AUC (Rattus norvegicus [23]): 44 µg·min/mL
SMILES: CC(C)(C)C(=O)Oc1ccc(C[C@H](N)C(N)=O)cc1OC(=O)C(C)(C)C.Cl

SMILES: CC(=O)Oc1ccc(C[C@H](N)C(=O)N(C)C)cc1OC(C)=O.Cl
Activity (Rattus norvegicus [24]): 1
Activity (Rattus norvegicus [25]): 26
Time (Rattus norvegicus [26]): 0 min

From ChEMBL document CHEMBL1240480, “Design, synthesis and biological evaluation of L-dopa amide derivatives as potential prodrugs for the treatment of Parkinson's disease” (Eur J Med Chem, 2010)
